Most compounds without a hit are left out; they make up all but 3.3% or so of the library.
rCAG RNA binder: binders of r(CAG) RNA repeats, primary screen, biochemical, fluorescence | r(CAG) RNA repeat, TO-PRO-1 dye displacement fluorescence | inhibition, % at 3 µM | hit rate 1.3% among 370,000 | AID 651821, 2012;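 active means inhibition above the plate cutoff, the mean of all test compounds on that plate plus 3 SD, cut at about 35% in these data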;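 further: higher means more dye released from RNA so lower well fluorescence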
ABHD4 inh: ABHD4 inhibitors, primary screen, biochemical, fluorescence polarization, mouse; (Lyso)-N-acylphosphatidylethanolamine lipase (Mus musculus), Q8VD66; purified mABHD4, FP-Rh probe fluorescence polarization; inhibition, % at 8.92 µM; hit rate 0.54% among 370,000; AID 720543, 2013;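 active means inhibition exceeding the mean over every tested compound plus 3 SD, cut at about 30% in these data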
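system = mouse ABHD4 enzyme, wild type | medium = HEPES pH 7.0, NaCl, Pluronic buffer | also added = FP-Rh probe | incubation = Enzyme–compound pre-incubation 45 min, then probe 60 min, both 25 °C | technique = fluorescence polarization, excitation 525 nm, emission 598 nm, BODIPY TMR filters | controls = S159A mutant high control, sample median low control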
PRMT1 inh: PRMT1 methyltransferase inhibitors, primary screen, biochemical, fluorescence polarization; Protein arginine N-methyltransferase 1 (Homo sapiens), Q99873; recombinant PRMT1, activity-based probe fluorescence polarization; inhibition, % at 2.79 µM; hit rate 1.3% among 370,000; AID 652257, 2013;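 active means inhibition above about 21% made by adding two undisclosed values, limit read from the data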
SIAE primary: human SIAE inhibitors, primary screen, biochemical, fluorescence polarization, FP-Rh probe, 1536-well HTS; inhibition, % at 9.66 µM; Sialate O-acetylesterase (Homo sapiens), Q9HAT2; SIAE FP-Rh probe binding; hit rate 0.69% among 370,000;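 active means inhibition above a cutoff: mean of compounds within the control limits plus 3 SD of those, cut at about 17% in these data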
Target sequence (Q9HAT2 whole entry, looked up): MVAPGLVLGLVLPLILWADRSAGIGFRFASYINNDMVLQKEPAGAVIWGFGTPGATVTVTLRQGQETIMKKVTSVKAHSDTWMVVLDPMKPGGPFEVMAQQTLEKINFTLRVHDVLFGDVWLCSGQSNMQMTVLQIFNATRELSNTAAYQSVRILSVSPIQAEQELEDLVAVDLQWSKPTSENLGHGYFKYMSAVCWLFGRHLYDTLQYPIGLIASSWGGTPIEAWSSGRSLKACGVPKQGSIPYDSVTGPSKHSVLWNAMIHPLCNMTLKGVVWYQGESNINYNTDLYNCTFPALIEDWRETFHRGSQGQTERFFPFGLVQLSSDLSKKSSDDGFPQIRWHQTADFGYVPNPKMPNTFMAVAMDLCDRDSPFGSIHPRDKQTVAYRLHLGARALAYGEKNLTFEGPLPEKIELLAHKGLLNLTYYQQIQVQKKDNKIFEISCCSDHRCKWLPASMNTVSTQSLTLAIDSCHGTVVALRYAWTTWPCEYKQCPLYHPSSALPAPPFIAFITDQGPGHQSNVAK
TCR-CD3 inh: inhibitors of human TCR-CD3 interaction, primary screen, biochemical, fluorescence, TAMRA-labeled TCR probe; T-cell receptor (TCR); inhibition, % at 9.4 µM; hit rate 0.37% among 360,000; AID 651800, 2012; in the data active means inhibition above about 19%;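 further: recombinant mutant TCR 2C K166C tagged with TAMRA read by polarization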
Hits are given with their value; n = inactive; x = not tested or not shown.

SMILES | rCAG RNA binder | ABHD4 inh | PRMT1 inh | SIAE primary | TCR-CD3 inh
COC(=O)c1ccc(Cn2ccc3ccc(-c4ccc5ccn(Cc6ccc(OC)cc6)c5c4)cc32)cc1 | n | n | n | n | x
S=C(NNc1ccnc2cc(Cl)ccc12)Nc1ccc(Cl)cc1Cl | n | n | n | 19.4 | n
Cc1ccc(/C=N/NC(=O)c2cccc(S(=O)(=O)Nc3ccccc3Cl)c2)o1 | n | n | n | n | n
O=C(c1cc(-c2cccc(Cl)c2)nc2ccccc12)N1CCN(c2ccccn2)CC1 | n | n | n | n | n
COCC(=O)N1[C@H](CO)[C@@H](c2ccc(-c3cccnc3)cc2)[C@H]1CN(C)S(=O)(=O)c1ccccc1[N+](=O)[O-] | n | n | n | n | x
N#Cc1cccc(NC(=O)O[C@@H]2CC[C@@]34CCCN3C(=O)CCC[C@H]4C2)c1 | x | n | n | n | x
CCOC(=O)c1c(NC(=S)NC)sc2c1CC(C)(C)SC2 | n | n | 23.9 | n | n
CCOC(=O)C1=CCN(S(=O)(=O)c2ccc(F)cc2)C1c1cccc(Cl)c1 (stereo unspecified) | n | n | n | n | n
CCCn1nc(C(=O)Nc2cccc(C(=O)OC)c2)c2ccccc2c1=O | n | n | n | n | n
CCOc1ccccc1N1CCN(S(=O)(=O)c2ccc3c4c(cccc24)C(=O)N3)CC1 | 37.3 | n | n | n | n
O=C(NCc1ccccc1)C1CCN(c2nc(-c3ccc(Br)cc3)cs2)CC1 | x | n | n | n | x
Nc1cc2nsnc2cc1Br | n | n | 40.4 | n | n
Nc1c(C(=O)Nc2ccccc2F)sc2nc(-c3cccnc3)ccc12 | n | n | n | n | n
C=C(CN(C)C)C(=O)c1ccc(C)cc1C | n | n | 23.3 | n | n
CCN1CCN(C2=C(NS(=O)(=O)c3ccc(Br)cc3)C(=O)c3ccccc3C2=O)CC1 | n | n | 22 | n | n
FC(F)(F)c1cccc(NC(=S)Nc2ccc(Cl)c(Cl)c2)c1 | n | n | n | n | n
CC(C)(C)c1ccc(-c2nnc(SCC(=O)Nc3ccc(Oc4ccccc4)cc3)n2Cc2ccco2)cc1 | n | n | n | n | x
O=C(CSc1ccc(Br)cc1)NCC1(N2CCCCC2)CCCCC1 | n | n | n | n | n
COC(=O)[C@H](C(C)C)N(Cc1cn(Cc2ccc(C)cc2)nn1)S(=O)(=O)c1ccc(F)cc1Br | n | n | n | n | x
COc1ccc(/C=C2/SC(c3ccc(C)cc3)=NC2=O)cc1OC | n | n | 24.3 | n | n
N#CC1(C#N)CC(C=O)=C(N)C1(C#N)CC(=O)c1ccc(F)cc1 (stereo unspecified) | n | n | 24 | n | n
Cn1c(=O)[nH]c2c(Br)nccc21 | n | n | n | n | x
CC(=O)N(C)c1ccc(NC(=S)NC(=O)/C=C/c2ccco2)cc1 | n | n | n | n | n
CCn1c(C(=O)O)c(CC(=O)Nc2ccccc2F)c2ccccc21 | n | n | n | n | n
Cc1ccc(S(=O)(=O)C(C#N)c2nc3ccccc3nc2N2CCCC2)cc1 (stereo unspecified) | n | n | 58 | n | n
SMILES | rCAG RNA binder | ABHD4 inh | PRMT1 inh | SIAE primary | TCR-CD3 inh
CC/C(=N\Nc1ccccc1[N+](=O)[O-])c1ccc(O)cc1 | n | 40.0 | n | n | n
COC(=O)C(Cc1c[nH]c2ccccc12)NC(=O)CNC(C)=O (stereo unspecified) | n | n | n | n | n
O=C(NCc1ccccc1)C(c1cccc2ccccc12)n1c(=O)c(-c2ccco2)nc2ccccc21 (stereo unspecified) | 38.3 | n | n | n | n
CC(C)CCNC(=O)C1COC(O)(C(Cc2ccccc2)NC(=O)[C@@H](NC(=O)OCc2ccccc2)C(C)C)CN1 (stereo partly specified) | x | n | n | n | x
N#CC1=C(N)n2c(s/c(=C\c3cccs3)c2=O)=C(C#N)C1c1cccs1 (stereo unspecified) | 51 | n | n | n | n
CCn1c(N)c(C(=O)NC)sc1=S | n | n | 25 | n | n
O=C(OCC(=O)N1CCN(c2ccccc2)CC1)c1ccc2ncsc2c1 | n | n | 23.2 | n | n
CNc1cccccc1=S | n | n | 26.3 | n | n
Cc1cccc(C)c1-n1nnnc1C1(C)CN(S(C)(=O)=O)CC(=O)N1Cc1ccc(F)cc1 (stereo unspecified) | n | n | n | n | x
COc1ccc(-c2nc3c(Cl)cc(C(F)(F)F)cn3c2Cc2ccccc2C(F)(F)F)cc1OC | n | n | n | n | n
CC(=O)OCC(=O)C1CCC2C3CC=C4CC(O)CCC4(C)C3CCC12C (stereo unspecified) | n | n | n | n | n
N#CCC(=O)Nc1ccc(C(=O)OC(C(=O)Nc2ccc([N+](=O)[O-])cc2Br)c2ccccc2)cc1 (stereo unspecified) | n | n | n | n | n
O=c1oc2ccc(NS(=O)(=O)c3cccc4cccnc34)cc2s1 | n | n | 77 | n | n
O=C(NC1CCCCC1)Oc1cc2oc(=O)sc2cc1Br | n | 33.5 | 82.4 | n | n
Cc1cc(=O)[nH]c2cc(O)ccc12 | n | n | n | n | n
CN(CCOC(=O)c1occ2ccccc12)C1CN(Cc2cn(Cc3ccccc3Cl)nn2)S(=O)(=O)C1 (stereo unspecified) | n | n | n | n | x
CCN(CC)S(=O)(=O)c1cccc2cccnc12 | n | n | n | n | n
CSC1=N/C(=C\c2ccc(Br)o2)C(=O)S1 | n | n | 25 | n | n
CCC1CCCCN1C(=S)NN=C(C)c1ccccn1 (stereo unspecified) | n | n | 24 | n | n
COc1ccc(C2Nc3cccc4cccc(c34)N2)cc1Br | n | n | n | n | n
Cc1ccc(NC(=O)/C=C/C(=O)O)c([N+](=O)[O-])c1 | n | n | n | n | n
COc1cc(NC(=O)c2cc3cccc(OC)c3o2)cc(C(=O)Nc2cccc(C(F)(F)F)c2)c1 | n | n | n | n | 44.7
COc1ccccc1NC(=O)c1ccc(NS(=O)(=O)c2c(C)noc2C)cc1 | n | n | n | n | n
COc1cccc(/C=N\N2CCN(c3ccc(C)cc3)CC2)c1O | n | n | n | n | x
COc1ccc(S[C@]2(C(=O)NC3CC3)CC(=O)N[C@@H]2c2ccc(OC)cc2)cc1 | n | n | n | n | x
SMILES | rCAG RNA binder | ABHD4 inh | PRMT1 inh | SIAE primary | TCR-CD3 inh
Cc1ccc(S(=O)(=O)C(C#N)c2nc3ccccc3nc2N2CC(C)OC(C)C2)cc1C (stereo unspecified) | 39 | n | n | n | n
CN(C)c1ccc(NC(=O)c2sc(SCC(=O)Nc3nccs3)nc2N)cc1 | n | n | n | 24 | n
Cc1c2ccccc2nc2ccccc12 | n | n | n | n | n
COC(=O)C(CC(=O)c1ccc(Br)cc1)n1cccn1 (stereo unspecified) | n | n | 22 | n | n
Nc1ccc(S(=O)(=O)c2cc(O)c3ccccc3c2O)cc1 | 57 | 48 | 24 | n | n
O=C(Nc1ccccc1)c1ccccc1NS(=O)(=O)c1ccc(Cl)s1 | 60.0 | n | n | n | n

Compound activity: PubChem BioAssay, The Scripps Research Institute Molecular Screening Center
